Experimental data taken from ChEMBL document CHEMBL3526116, “Toxicological evaluation of acyl glucuronides of nonsteroidal anti-inflammatory drugs using human embryonic kidney 293 cells stably expressing human UDP-glucuronosyltransferase and human hepatocytes” (Drug Metab Dispos, 2011).

How the values were obtained:
HEK293 [1] = test: Cytotoxicity against HEK293 cells expressing UGT1A4 assessed as decrease in cell viability at 0.1 mM measured at 24 hrs […]; assay type: ADME, cell-based; settings: human, hek293, 24 h, 100 µM
HEK293 [2] = test: Cytotoxicity against HEK293 cells expressing UGT assessed as decrease in cell viability at 0.1 mM measured up to 72 hrs by MTT assay; assay type: ADME, cell-based; settings: human, hek293, 72 h, 100 µM
Outline: (§1)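 Mock and UGT1A3/UGT1A4 stable HEK293 cells given drug for up to 72 h; viability measured by WST-8-based MTT assay.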

HEK293 [3] = test: Cytotoxicity against HEK293 cells expressing UGT1A3 assessed as decrease in cell viability at 0.1 mM measured at 24 hrs by MTT assay; assay type: ADME, cell-based; settings: human, hek293, 24 h, 100 µM
HEK293 [4] = test: Cytotoxicity against HEK293 cells expressing UGT1A4 assessed as decrease in cell viability at 1 mM measured at 24 hrs by MTT assay; assay type: ADME, cell-based; settings: human, hek293, 24 h, 1000 µM
HEK293 [5] = test: Cytotoxicity against HEK293 cells expressing UGT assessed as decrease in cell viability at 1 mM measured up to 72 hrs by MTT assay; assay type: ADME, cell-based; settings: human, hek293, 72 h, 1000 µM; outline: as §1
HEK293 [6] = test: Genotoxicity in HEK293 cells expressing UGT1A3 assessed as DNA strand breaks at 1 mM after 24 hrs by comet assay; assay type: toxicity, cell-based; settings: human, hek293, 24 h, 1000 µM
Outline: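 Alkaline comet assay: HEK/UGT1A3 cells seeded 24 h before, treated 24 h in DMEM with 0.5% FBS (vehicle 0.1% DMSO; MMS 0.1 mM positive control). Cells embedded in LMP agarose, lysed 1 h at 4°C at pH 10, unwound 30 min in NaOH/EDTA, electrophoresed 300 mA 20 min, ethidium-stained; tail moment scored on 150-180 comets over >3 experiments, median (IQR).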

HEK293 [7] = test: Cytotoxicity against HEK293 cells expressing UGT1A3 assessed as decrease in cell viability at 1 mM measured at 24 hrs by MTT assay; assay type: ADME, cell-based; settings: human, hek293, 24 h, 1000 µM
HEK293 [8] = test: Genotoxicity in HEK293 cells expressing UGT1A3 assessed as DNA strand breaks at 0.1 mM after 24 hrs by comet assay; assay type: toxicity, cell-based; settings: human, hek293, 24 h, 100 µM
Outline: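 HEK293 cells stably expressing UGT1A3, seeded 24 h before treatment and exposed 24 h in 0.5% FBS DMEM (vehicle 0.1% DMSO). Alkaline comet assay: low-melting agarose embedding, lysis pH 10 for 1 h at 4°C, 30 min unwinding in NaOH/EDTA, electrophoresis 300 mA for 20 min, ethidium bromide stain. Tail extent moment scored on 150-180 cells over more than 3 experiments, median (IQR).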

In the case of `Cc1cc(CC(=O)O)n(C)c1C(=O)c1ccc(Cl)cc1` [ZOMEPIRAC], the Activity (HEK293 [1]) is reported as “Non-toxic”, the Activity (HEK293 [2]) is reported as “Non-toxic” and the Activity (HEK293 [3]) is reported as “Non-toxic”.
With `CC(C)(Oc1ccc(Cl)cc1)C(=O)O` [CLOFIBRIC ACID] the Activity (HEK293 [4]) was “Non-toxic”, the Activity (HEK293 [5]) was “Non-toxic” and the Activity (HEK293 [6]) was “Toxic”. For the same compound, the Activity (HEK293 [7]) was “Non-toxic”.
For `COS(C)(=O)=O` [METHANESULFONIC ACID METHYL ESTER], the Activity (HEK293 [8]) was “Toxic”.
For `CC(C(=O)O)c1ccc(-c2ccccc2)c(F)c1` (stereo not given) [FLURBIPROFEN], the Activity (HEK293 [7]) was “Non-toxic”.
With `Cc1ccc(C)c(OCCCC(C)(C)C(=O)O)c1` [GEMFIBROZIL] the Activity (HEK293 [4]) was “Non-toxic”, the Activity (HEK293 [5]) was “Non-toxic” and the Activity (HEK293 [7]) was “Non-toxic”.
`COc1ccc2c(c1)c(CC(=O)O)c(C)n2C(=O)c1ccc(Cl)cc1` [INDOMETHACIN] was tested, and the Activity (HEK293 [7]) was “Non-toxic”.
In the case of `CC(C)(Oc1ccc(CCNC(=O)c2ccc(Cl)cc2)cc1)C(=O)O` [BEZAFIBRATE], the Activity (HEK293 [7]) is reported as “Non-toxic”.
In the case of `Cc1cccc(Nc2ccccc2C(=O)O)c1C` [MEFENAMIC ACID], the Activity (HEK293 [7]) is reported as “Non-toxic”.
